The text below walks through data of ChEMBL document CHEMBL1800036, “A novel HDAC inhibitor with a hydroxy-pyrimidine scaffold” (Bioorg Med Chem Lett, 2011).

Calls of active or inactive are those of the source. The calls are words filed in the database; no cut-off is given here.

For one assay, the target named is Histone deacetylase 5 (Homo sapiens, UniProt Q9UQL6). Briefly: Inhibition of recombinant HDAC5 assessed as inhibition of fluorogenic aminocoumarin release from substrate by trypsin-coupled biochemical assay. The method in brief:
(§1)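 Trypsin-coupled fluorogenic assay. Substrate is an acetylated lysine tripeptide amide-linked to aminocoumarin (AMC). HDAC deacetylation allows trypsin to release AMC, and the fluorescence increase is read. Compound was tested at various concentrations and normalized to a DMSO control. IC50 was derived by non-linear regression fit.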

The target of a further assay is Histone deacetylase 3 (Homo sapiens, UniProt O15379). The experiment in a line: Inhibition of recombinant HDAC3 assessed as inhibition of fluorogenic aminocoumarin release from substrate by trypsin-coupled biochemical assay. An outline of the steps:
as §1

The target in another assay is T1, Histone deacetylase 8 (Homo sapiens, UniProt Q9BY41).
T1 sequence (Q9BY41 whole entry): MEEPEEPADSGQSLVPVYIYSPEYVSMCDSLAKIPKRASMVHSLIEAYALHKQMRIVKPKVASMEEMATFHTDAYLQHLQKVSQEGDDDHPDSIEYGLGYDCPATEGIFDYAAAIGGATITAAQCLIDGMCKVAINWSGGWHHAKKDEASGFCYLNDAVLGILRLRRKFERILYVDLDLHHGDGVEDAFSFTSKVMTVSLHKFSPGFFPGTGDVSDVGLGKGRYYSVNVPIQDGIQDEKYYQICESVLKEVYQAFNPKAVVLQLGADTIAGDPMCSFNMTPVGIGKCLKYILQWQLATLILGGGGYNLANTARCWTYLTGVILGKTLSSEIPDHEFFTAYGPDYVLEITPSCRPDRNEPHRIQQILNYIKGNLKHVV
Briefly: Inhibition of recombinant HDAC8 assessed as inhibition of fluorogenic aminocoumarin release from substrate by trypsin-coupled biochemical assay. The method in brief: as §1

The target of assay [1] is T2, Protein deacetylase HDAC6 (Homo sapiens, UniProt Q9UBN7).
T2 sequence (Q9UBN7 whole entry): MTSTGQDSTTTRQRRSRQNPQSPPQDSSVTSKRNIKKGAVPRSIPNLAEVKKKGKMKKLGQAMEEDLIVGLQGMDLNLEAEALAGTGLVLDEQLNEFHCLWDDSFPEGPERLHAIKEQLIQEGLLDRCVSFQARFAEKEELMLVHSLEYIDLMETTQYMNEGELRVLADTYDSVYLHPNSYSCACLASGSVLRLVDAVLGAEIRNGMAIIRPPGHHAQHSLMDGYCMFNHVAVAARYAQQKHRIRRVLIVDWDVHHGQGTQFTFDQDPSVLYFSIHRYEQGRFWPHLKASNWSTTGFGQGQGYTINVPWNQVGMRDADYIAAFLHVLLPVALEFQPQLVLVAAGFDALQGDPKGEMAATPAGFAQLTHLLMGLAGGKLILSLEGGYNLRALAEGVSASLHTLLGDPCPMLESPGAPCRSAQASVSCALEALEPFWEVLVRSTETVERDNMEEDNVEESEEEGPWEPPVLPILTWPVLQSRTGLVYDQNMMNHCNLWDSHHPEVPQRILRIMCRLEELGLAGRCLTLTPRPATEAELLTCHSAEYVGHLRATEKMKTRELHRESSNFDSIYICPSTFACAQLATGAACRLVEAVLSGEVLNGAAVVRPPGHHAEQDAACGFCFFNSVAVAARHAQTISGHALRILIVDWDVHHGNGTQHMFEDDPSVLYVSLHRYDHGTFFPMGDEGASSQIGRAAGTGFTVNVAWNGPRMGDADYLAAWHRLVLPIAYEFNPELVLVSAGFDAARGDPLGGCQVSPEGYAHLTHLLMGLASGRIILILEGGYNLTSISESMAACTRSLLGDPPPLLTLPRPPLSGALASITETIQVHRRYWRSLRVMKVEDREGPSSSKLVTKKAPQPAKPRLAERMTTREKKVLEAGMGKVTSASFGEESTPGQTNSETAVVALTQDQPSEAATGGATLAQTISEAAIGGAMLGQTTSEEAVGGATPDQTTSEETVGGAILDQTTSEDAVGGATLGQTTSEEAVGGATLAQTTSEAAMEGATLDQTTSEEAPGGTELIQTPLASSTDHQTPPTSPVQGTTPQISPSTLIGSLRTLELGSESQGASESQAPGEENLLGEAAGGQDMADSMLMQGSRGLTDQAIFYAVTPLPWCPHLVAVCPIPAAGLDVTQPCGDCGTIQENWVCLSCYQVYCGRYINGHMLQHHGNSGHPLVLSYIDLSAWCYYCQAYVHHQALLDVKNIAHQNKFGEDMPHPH
Briefly: Inhibition of recombinant HDAC6 assessed as inhibition of fluorogenic aminocoumarin release from substrate by trypsin-coupled biochemical assay. An outline of the steps: as §1

The target in assay [2] is T3, Histone deacetylase 2 (Homo sapiens, UniProt Q92769). Briefly: Inhibition of recombinant HDAC2 assessed as inhibition of fluorogenic aminocoumarin release from substrate by trypsin-coupled biochemical assay.
For the next assay, the target named is T4, Histone deacetylase 7 (Homo sapiens, UniProt Q8WUI4).
T4 sequence (Q8WUI4 whole entry): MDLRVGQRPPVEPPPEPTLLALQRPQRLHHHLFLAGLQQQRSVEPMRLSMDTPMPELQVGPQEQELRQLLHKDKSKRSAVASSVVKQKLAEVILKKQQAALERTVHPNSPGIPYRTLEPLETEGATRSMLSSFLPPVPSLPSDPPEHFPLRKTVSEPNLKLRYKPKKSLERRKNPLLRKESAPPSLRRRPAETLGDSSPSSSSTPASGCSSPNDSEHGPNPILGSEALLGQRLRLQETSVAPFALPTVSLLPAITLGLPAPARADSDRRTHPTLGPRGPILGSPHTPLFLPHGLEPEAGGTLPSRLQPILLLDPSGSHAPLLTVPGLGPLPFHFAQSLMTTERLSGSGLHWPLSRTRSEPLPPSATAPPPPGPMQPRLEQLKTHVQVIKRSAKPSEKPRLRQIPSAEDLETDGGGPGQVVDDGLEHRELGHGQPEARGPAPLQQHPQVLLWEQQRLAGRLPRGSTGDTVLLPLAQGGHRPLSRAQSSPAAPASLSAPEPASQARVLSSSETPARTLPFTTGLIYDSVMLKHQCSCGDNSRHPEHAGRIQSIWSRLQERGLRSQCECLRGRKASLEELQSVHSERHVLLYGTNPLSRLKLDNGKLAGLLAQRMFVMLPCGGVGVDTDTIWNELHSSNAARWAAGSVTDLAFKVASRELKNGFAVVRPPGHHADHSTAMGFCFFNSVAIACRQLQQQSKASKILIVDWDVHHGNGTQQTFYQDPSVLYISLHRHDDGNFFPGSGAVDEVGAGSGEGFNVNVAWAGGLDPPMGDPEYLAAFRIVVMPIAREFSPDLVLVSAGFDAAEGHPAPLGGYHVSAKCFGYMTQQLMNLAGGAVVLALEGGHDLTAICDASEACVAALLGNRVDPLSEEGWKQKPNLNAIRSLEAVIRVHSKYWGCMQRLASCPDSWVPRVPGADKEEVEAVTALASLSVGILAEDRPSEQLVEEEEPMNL
Briefly: Inhibition of recombinant HDAC7 assessed as inhibition of fluorogenic aminocoumarin release from substrate by trypsin-coupled biochemical assay.

The target in the next assay is Histone deacetylase 1 (Homo sapiens, UniProt Q13547). Briefly: Inhibition of recombinant HDAC1 assessed as inhibition of fluorogenic aminocoumarin release from substrate by trypsin-coupled biochemical assay. The method in brief:
as §1

Another assay addresses Histone deacetylase 4 (Homo sapiens, UniProt P56524). Briefly: Inhibition of recombinant HDAC4 assessed as inhibition of fluorogenic aminocoumarin release from substrate by trypsin-coupled biochemical assay. The method in brief:
as §1

For a further assay, the target named is Histone deacetylase 9 (Homo sapiens, UniProt Q9UKV0). The experiment in a line: Inhibition of recombinant HDAC9 assessed as inhibition of fluorogenic aminocoumarin release from substrate by trypsin-coupled biochemical assay. The method in brief:
as §1

The target in assay [3] is T3, Histone deacetylase 2. Briefly: Competitive inhibition of HDAC2 active site at 1 to 100 uM by Lineweaver-Burk plot. An outline of the steps:
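Lysine-deacetylation inhibition mode on HDAC2. Several inhibitor concentrations were tested with substrate at 10 times above and below the HDAC2 Km. The trypsin-coupled AMC fluorescence read-out was analysed by Lineweaver-Burk plot.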

Histone deacetylase 9, sequence (Q9UKV0 whole entry): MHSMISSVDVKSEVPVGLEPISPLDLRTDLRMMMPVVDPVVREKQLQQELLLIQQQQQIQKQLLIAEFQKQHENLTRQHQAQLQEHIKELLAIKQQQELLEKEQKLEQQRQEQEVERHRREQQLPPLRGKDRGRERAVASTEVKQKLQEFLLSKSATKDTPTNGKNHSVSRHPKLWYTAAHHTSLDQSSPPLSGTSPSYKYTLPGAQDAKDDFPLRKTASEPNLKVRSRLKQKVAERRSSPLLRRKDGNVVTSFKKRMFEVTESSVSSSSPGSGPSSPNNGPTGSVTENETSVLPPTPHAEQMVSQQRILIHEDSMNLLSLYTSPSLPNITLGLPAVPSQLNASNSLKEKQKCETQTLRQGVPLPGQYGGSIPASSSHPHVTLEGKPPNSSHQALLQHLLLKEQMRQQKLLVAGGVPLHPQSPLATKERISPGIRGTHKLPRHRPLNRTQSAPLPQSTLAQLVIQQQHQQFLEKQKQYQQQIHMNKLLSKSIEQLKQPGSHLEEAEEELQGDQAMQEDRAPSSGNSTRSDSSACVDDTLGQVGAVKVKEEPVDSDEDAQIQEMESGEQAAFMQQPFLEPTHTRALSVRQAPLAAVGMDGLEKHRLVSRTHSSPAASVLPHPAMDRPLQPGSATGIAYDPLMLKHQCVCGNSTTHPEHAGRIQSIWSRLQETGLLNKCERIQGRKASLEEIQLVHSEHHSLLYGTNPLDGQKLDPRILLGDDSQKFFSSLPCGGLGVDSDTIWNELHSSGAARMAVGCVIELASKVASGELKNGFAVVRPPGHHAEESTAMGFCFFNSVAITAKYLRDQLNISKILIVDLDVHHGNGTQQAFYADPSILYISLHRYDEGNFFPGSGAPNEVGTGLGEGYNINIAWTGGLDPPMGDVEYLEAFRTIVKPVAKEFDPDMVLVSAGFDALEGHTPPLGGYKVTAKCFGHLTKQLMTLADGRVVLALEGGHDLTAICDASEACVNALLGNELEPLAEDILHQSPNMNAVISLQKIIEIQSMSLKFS
Histone deacetylase 4, sequence (P56524 whole entry): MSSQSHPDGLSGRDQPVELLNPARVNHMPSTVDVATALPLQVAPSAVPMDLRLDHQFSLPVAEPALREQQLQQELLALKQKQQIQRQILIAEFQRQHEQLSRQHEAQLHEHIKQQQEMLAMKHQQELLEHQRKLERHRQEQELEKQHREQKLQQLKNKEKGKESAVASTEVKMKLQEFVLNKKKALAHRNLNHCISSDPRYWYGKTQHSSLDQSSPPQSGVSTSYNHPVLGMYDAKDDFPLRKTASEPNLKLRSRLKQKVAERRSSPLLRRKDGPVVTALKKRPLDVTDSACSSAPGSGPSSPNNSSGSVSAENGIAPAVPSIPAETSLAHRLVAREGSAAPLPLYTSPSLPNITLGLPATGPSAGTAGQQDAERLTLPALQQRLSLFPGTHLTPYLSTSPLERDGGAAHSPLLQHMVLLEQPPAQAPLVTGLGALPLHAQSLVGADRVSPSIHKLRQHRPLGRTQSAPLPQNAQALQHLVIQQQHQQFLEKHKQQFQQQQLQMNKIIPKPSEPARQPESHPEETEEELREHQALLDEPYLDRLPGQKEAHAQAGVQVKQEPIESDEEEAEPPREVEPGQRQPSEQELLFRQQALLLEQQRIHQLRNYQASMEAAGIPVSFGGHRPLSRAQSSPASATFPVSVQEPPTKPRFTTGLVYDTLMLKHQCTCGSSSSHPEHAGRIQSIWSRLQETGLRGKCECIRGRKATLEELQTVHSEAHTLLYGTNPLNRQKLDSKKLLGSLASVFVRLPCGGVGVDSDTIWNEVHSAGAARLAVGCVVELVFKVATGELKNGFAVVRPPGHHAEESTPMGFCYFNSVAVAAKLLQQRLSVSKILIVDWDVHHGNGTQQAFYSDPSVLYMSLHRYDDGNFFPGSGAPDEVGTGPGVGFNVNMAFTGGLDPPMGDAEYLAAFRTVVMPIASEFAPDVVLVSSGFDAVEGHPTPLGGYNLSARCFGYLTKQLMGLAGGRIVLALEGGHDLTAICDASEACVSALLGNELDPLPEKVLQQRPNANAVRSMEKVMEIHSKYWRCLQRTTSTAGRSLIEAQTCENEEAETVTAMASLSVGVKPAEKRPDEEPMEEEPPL
Histone deacetylase 3, sequence (O15379 whole entry): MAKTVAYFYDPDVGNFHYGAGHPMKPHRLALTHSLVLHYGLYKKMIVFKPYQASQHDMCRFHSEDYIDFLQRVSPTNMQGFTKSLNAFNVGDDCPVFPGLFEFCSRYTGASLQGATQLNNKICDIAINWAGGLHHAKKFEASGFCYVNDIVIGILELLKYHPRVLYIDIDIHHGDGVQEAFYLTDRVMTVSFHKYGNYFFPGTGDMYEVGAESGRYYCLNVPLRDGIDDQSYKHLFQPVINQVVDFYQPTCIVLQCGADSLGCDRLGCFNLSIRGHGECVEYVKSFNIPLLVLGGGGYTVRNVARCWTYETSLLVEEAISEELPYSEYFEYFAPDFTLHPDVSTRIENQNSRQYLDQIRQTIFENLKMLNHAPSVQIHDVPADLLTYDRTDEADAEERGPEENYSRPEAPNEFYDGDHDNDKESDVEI
T3 sequence (Q92769 whole entry): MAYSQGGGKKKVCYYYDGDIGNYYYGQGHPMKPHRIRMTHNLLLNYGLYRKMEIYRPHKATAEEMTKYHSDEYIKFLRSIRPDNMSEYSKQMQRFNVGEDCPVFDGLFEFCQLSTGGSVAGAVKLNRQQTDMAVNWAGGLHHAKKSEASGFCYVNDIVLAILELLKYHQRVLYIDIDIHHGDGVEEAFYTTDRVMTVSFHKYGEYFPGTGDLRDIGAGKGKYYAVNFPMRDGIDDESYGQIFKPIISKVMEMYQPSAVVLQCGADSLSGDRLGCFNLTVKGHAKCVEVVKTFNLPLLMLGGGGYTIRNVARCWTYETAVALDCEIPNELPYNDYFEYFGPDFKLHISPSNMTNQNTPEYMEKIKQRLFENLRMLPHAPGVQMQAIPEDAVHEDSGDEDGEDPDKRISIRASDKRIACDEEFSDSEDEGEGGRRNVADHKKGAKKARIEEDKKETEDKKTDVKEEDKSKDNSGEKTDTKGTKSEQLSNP
Histone deacetylase 5, sequence (Q9UQL6 whole entry): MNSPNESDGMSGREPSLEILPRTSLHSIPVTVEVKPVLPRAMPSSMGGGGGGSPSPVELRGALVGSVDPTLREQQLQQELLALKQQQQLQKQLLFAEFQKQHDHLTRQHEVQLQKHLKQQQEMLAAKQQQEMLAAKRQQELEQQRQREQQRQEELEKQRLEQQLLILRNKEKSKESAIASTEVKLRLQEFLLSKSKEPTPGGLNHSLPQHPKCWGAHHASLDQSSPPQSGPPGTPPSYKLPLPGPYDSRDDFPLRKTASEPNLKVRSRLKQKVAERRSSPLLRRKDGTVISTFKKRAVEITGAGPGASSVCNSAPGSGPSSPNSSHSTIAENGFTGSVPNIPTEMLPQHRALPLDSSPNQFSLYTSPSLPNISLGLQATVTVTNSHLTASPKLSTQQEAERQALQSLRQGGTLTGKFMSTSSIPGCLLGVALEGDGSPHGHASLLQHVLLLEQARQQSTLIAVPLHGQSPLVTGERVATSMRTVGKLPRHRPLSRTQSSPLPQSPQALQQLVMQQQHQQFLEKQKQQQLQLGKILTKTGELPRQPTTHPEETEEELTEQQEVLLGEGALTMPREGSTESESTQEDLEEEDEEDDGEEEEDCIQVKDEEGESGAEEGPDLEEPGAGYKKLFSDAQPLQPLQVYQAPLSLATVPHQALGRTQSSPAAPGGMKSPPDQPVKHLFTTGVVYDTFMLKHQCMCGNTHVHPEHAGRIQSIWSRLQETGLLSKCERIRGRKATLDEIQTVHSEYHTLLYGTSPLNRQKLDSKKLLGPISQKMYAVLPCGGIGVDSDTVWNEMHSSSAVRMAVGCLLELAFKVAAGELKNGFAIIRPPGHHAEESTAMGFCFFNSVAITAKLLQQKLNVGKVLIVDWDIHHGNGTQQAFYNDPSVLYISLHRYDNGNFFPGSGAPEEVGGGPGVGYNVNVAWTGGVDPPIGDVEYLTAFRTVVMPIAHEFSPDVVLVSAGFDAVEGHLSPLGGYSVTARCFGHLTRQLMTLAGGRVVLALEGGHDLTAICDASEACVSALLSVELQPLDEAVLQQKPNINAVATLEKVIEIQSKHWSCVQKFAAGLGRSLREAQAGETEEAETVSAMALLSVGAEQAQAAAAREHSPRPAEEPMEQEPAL
Histone deacetylase 1, sequence (Q13547 whole entry): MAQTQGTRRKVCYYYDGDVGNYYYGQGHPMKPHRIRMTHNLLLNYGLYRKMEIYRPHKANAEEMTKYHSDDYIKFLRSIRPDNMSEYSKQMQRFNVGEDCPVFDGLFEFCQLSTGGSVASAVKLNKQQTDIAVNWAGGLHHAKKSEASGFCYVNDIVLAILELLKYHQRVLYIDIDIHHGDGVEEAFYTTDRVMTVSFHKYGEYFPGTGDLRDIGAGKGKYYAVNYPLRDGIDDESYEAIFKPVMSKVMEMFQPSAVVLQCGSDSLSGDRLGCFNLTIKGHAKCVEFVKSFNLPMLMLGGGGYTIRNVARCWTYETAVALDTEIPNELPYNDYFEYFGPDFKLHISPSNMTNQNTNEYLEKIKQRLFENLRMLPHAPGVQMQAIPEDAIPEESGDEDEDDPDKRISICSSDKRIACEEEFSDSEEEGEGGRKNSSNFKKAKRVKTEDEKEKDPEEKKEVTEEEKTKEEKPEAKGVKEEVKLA

On to `CC(=O)Nc1ccc(C(=O)CSc2cccc(O)c2)cc1`, for which the IC50 (at Histone deacetylase 5; on Histone deacetylase 3; at Histone deacetylase 8; in [1]; on Histone deacetylase 2 [2]; on Histone deacetylase 7) was more than 100 µM in each case. The IC50 at Histone deacetylase 1, at Histone deacetylase 4 and at Histone deacetylase 9 was more than 100 µM throughout.
Regarding `CCOC(=O)CC(=O)CSc1nc(C)cc(O)n1`, the IC50 was 48.6 µM on Histone deacetylase 5; 40 µM at Histone deacetylase 3; more than 100 µM on Histone deacetylase 8; 7.2 µM in assay [1]; 69.3 µM at Histone deacetylase 2 [2]; more than 100 µM at Histone deacetylase 7. Further, the IC50 is 77.2 µM at Histone deacetylase 1, more than 100 µM on Histone deacetylase 4 and more than 100 µM at Histone deacetylase 9.
For the compound `Cc1cc(=O)[nH]c(SCC(=O)c2ccc(O)cc2)n1`, the IC50 at Histone deacetylase 5 was more than 100 µM; at Histone deacetylase 3, more than 100 µM; at Histone deacetylase 8 it was more than 100 µM; in [1], 40.1 µM; at Histone deacetylase 2 [2], more than 100 µM; at Histone deacetylase 7 it was more than 100 µM. The IC50 at Histone deacetylase 1, on Histone deacetylase 4 and on Histone deacetylase 9 was more than 100 µM throughout.
As to `CC(=O)CSc1nc(C)cc(=O)[nH]1`, the IC50 (at Histone deacetylase 5; on Histone deacetylase 3; at Histone deacetylase 8; in [1]; on Histone deacetylase 2 [2]; at Histone deacetylase 7) was more than 100 µM each time. Also, the IC50 at Histone deacetylase 1, at Histone deacetylase 4 and at Histone deacetylase 9 was more than 100 µM throughout.
For `Cc1cc(O)nc(SCC(=O)c2ccc(O)c(O)c2)n1`, the IC50 on Histone deacetylase 5 is more than 100 µM; on Histone deacetylase 3 it was more than 100 µM; on Histone deacetylase 8, more than 100 µM; in [1], 16.7 µM; on Histone deacetylase 2 [2], more than 100 µM; on Histone deacetylase 7, more than 100 µM. Besides, the IC50 at Histone deacetylase 1, on Histone deacetylase 4 and at Histone deacetylase 9 was more than 100 µM in each case.
Turning to `CC(=O)Nc1ccc(CSc2nc(C)cc(O)n2)cc1`, the IC50 (at Histone deacetylase 5; at Histone deacetylase 3; at Histone deacetylase 8; in [1]; at Histone deacetylase 2 [2]; at Histone deacetylase 7) was more than 100 µM in each case. The IC50 at Histone deacetylase 1, on Histone deacetylase 4 and at Histone deacetylase 9 was more than 100 µM in each case.
With `Cc1cc(=O)[nH]c(SCC(=O)c2ccc(NC(=O)c3ccccc3)cc2)n1`, the IC50 is more than 100 µM at Histone deacetylase 5; more than 100 µM on Histone deacetylase 3; more than 100 µM on Histone deacetylase 8; 10.8 µM in [1]; more than 100 µM on Histone deacetylase 2 [2]; more than 100 µM on Histone deacetylase 7. Besides, the IC50 on Histone deacetylase 1, on Histone deacetylase 4 and at Histone deacetylase 9 was more than 100 µM in each case.
Take `Cc1cc(O)nc(SCC(=O)c2ccc(Cl)cc2)n1`: the IC50 was more than 100 µM on Histone deacetylase 5; 86.4 µM at Histone deacetylase 3; more than 100 µM on Histone deacetylase 8; 12.9 µM in assay [1]; 67 µM on Histone deacetylase 2 [2]; more than 100 µM on Histone deacetylase 7. Further, the IC50 on Histone deacetylase 1 was 82.3 µM; on Histone deacetylase 4, more than 100 µM; on Histone deacetylase 9, more than 100 µM.
For the compound `Cc1cc(=O)[nH]c(SCC(=O)NCCCCCCc2ccccc2)n1`, the IC50 (on Histone deacetylase 5; on Histone deacetylase 3; on Histone deacetylase 8; in assay [1]; on Histone deacetylase 2 [2]; on Histone deacetylase 7) was more than 100 µM throughout. Also, the IC50 on Histone deacetylase 1, at Histone deacetylase 4 and on Histone deacetylase 9 was more than 100 µM each time.
As to `CC(=O)Nc1ccc(C(=O)CSc2nc(C)cc(O)n2)cc1`, the IC50 on Histone deacetylase 5 amounted to 27.9 µM; at Histone deacetylase 3, 15.2 µM; on Histone deacetylase 8, 23.9 µM; in assay [1] it was 11.2 µM; on Histone deacetylase 2 [2] it was 18.9 µM; on Histone deacetylase 1 it was 16.4 µM. For the same compound, the IC50 came out at 32.5 µM on Histone deacetylase 4 and 74.1 µM on Histone deacetylase 9. Also, the inhibition result at Histone deacetylase 2 [3] was “Active”.
`Cc1cc(O)nc(SCC(=O)c2cccs2)n1`: the IC50 at Histone deacetylase 5 was more than 100 µM; on Histone deacetylase 3, more than 100 µM; on Histone deacetylase 8, more than 100 µM; in assay [1], 24.8 µM; at Histone deacetylase 2 [2], more than 100 µM; on Histone deacetylase 7 it was more than 100 µM. Moreover, the IC50 on Histone deacetylase 1, at Histone deacetylase 4 and at Histone deacetylase 9 was more than 100 µM throughout.
Regarding `CC(=O)Nc1ccc(C(=O)COc2cc(C)cc(=O)[nH]2)cc1`, the IC50 (on Histone deacetylase 5; at Histone deacetylase 3; at Histone deacetylase 8; in assay [1]; at Histone deacetylase 2 [2]; at Histone deacetylase 7) was more than 100 µM each time. Besides, the IC50 on Histone deacetylase 1, on Histone deacetylase 4 and at Histone deacetylase 9 was more than 100 µM in each case.
For `Cc1cc(O)nc(SCC(=O)NCCc2ccccc2)n1`, the IC50 (on Histone deacetylase 5; on Histone deacetylase 3; at Histone deacetylase 8; in assay [1]; at Histone deacetylase 2 [2]; on Histone deacetylase 7) was more than 100 µM each time. In addition, the IC50 on Histone deacetylase 1, on Histone deacetylase 4 and on Histone deacetylase 9 was more than 100 µM each time.

Usually IC50 stands for the concentration at which inhibition is half-maximal.
